PMC8162271 (Chemical Science, 2020)

Legend:
Cu(II)–Aβ42 = Cu(II)–Aβ42 (Homo sapiens, UniProt P05067); assay: Aβ42 aggregation inhibition experiments; format: biochemical; settings: 24 h; for MW distribution of Aβ42 species by gel/Western blot: [Aβ42] 25 μM, [CuCl2] 25 μM, [flavonoid] 50 μM, pH 6.6, 37 °C; for morphology of Aβ42 aggregates by TEM: Cu(II)–Aβ42, [flavonoid] 50 μM
[1] = Trolox equivalent antioxidant capacity; settings: TEAC assay, result in words
Method in brief: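 Radical quenching was measured with the cationic radical of 2,2′-azino-bis(3-ethylbenzthiazoline-6-sulphonic acid) as substrate, in EtOH at 25 °C. Absorbance was read at 734 nm, and capacity is expressed relative to the vitamin E analog Trolox as Trolox equivalents.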

metal-free Aβ42 = metal-free Aβ42 (Homo sapiens, UniProt P05067); assay: Aβ42 aggregation inhibition experiments; format: biochemical; settings: [Aβ42] 25 μM, [flavonoid] 50 μM, pH 7.4, 37 °C, 24 h
metal-free Aβ42, sequence (P05067 672-713): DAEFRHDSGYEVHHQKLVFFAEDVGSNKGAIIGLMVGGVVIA
Method in brief: (§1)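 Freshly prepared Aβ42 (25 μM), metal-free or with ZnCl2 (25 μM), incubated with test compound (50 μM) at pH 7.4, 37 °C, for 24 h with constant agitation. Species sizes were resolved by gel/Western blot probed with anti-Aβ antibody 6E10. Band intensities were quantified and normalized to the matching untreated control (ISample/IControl). Aggregate morphology was imaged by TEM.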

[2] = molecular target: preformed metal-free Aβ42 aggregates (Homo sapiens, UniProt P05067); assay: Aβ42 disaggregation experiments; format: biochemical; settings: preformed aggregates (24 h) then [flavonoid] 50 μM 24 h, pH 7.4
preformed metal-free Aβ42 aggregates, sequence (P05067 672-713): as above
Method in brief: (§2)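 Aβ42 (25 μM), with or without metal ions, was pre-incubated for 24 h to form aggregates, then exposed to test compound for a further 24 h. Species sizes were analysed by gel/Western blot with anti-Aβ antibody 6E10. Band intensities were quantified as a ratio to the matching control (ISample/IControl). Morphology was examined by TEM.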

[3] = molecular target: Electrophorus electricus AChE (eeAChE) (Electrophorus electricus, UniProt O42275); assay: AChE activity assay; format: biochemical; settings: for inhibition of the activity of AChE: eeAChE, result in words; for IC50: AChE IC50, eeAChE, fluorometric assay
Electrophorus electricus AChE (eeAChE), sequence (O42275 24-633): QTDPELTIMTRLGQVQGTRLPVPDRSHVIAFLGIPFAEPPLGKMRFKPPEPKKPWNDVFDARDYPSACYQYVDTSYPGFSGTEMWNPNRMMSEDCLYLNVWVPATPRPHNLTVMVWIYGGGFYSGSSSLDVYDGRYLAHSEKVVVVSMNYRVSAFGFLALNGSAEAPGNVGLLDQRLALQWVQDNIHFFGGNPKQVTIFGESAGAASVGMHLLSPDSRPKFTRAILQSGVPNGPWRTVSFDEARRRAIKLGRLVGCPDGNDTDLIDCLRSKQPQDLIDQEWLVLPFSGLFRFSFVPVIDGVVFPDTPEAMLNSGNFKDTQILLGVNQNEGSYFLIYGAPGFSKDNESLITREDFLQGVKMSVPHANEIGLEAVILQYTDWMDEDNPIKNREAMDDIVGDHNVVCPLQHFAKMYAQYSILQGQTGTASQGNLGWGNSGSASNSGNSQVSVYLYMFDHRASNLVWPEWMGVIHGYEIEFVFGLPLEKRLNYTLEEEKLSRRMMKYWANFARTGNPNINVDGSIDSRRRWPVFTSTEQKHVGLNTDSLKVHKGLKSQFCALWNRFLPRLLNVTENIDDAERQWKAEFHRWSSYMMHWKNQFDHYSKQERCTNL

Zn(II)–Aβ42 = Zn(II)–Aβ42 (Homo sapiens, UniProt P05067); assay: Aβ42 aggregation inhibition experiments; format: biochemical; settings: 24 h; for MW distribution of Aβ42 species by gel/Western blot: [Aβ42] 25 μM, [ZnCl2] 25 μM, [flavonoid] 50 μM, pH 7.4, 37 °C; for morphology of Aβ42 aggregates by TEM: Zn(II)–Aβ42, [flavonoid] 50 μM
Zn(II)–Aβ42, sequence (P05067 672-713): as the sequence (P05067 672-713) above
Method in brief: as §1

[4] = molecular target: preformed Cu(II)–Aβ42 aggregates (Homo sapiens, UniProt P05067); assay: Aβ42 disaggregation experiments; format: biochemical
preformed Cu(II)–Aβ42 aggregates, sequence (P05067 672-713): as above
Method in brief: as §2

Interaction with Cu = format: physicochemical; settings: UV-Vis; indicative of oxidation
Method in brief: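 UV-Vis absorption spectra of test compound (25 μM) recorded with CuCl2 at 0, 12.5, 25, 50 and 125 μM. Medium was 20 mM HEPES, pH 6.6, 150 mM NaCl, or EtOH for some compounds. Additional spectra were taken after adding 0.5, 1 and 2 equiv of CuCl2.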

[5] = molecular target: preformed Zn(II)–Aβ42 aggregates (Homo sapiens, UniProt P05067); assay: Aβ42 disaggregation experiments; format: biochemical
preformed Zn(II)–Aβ42 aggregates, sequence (P05067 672-713): as above
Method in brief: as §2

Cu(II)–Aβ42, sequence (P05067 672-713): as above

SMILES | MW distribution of Aβ42 species by gel/Western blot (Cu(II)–Aβ42) | radical scavenging activity, compared to Trolox [1] | MW distribution of Aβ42 species by gel/Western blot (metal-free Aβ42) | MW distribution of Aβ42 species by gel/Western blot [2] | inhibition of the activity of AChE [3] | MW distribution of Aβ42 species by gel/Western blot (Zn(II)–Aβ42) | IC50 [3] [nM] | morphology of Aβ42 aggregates by TEM (Cu(II)–Aβ42) | morphology of Aβ42 aggregates by TEM (Zn(II)–Aβ42) | morphology of preformed aggregates by TEM [4] | absorption band at ca. 400–440 nm at greater Cu(II) concentrations (Interaction with Cu) | morphology of preformed aggregates by TEM [5]
O=c1cc(-c2ccc(O)cc2)oc2cc(O)cc(O)c12 [Api, Apigenin] | did not exhibit significant reactivity | negligible | did not exhibit significant reactivity | did not exhibit notable reactivity | not inhibited | did not exhibit significant reactivity | – | – | – | – | – | –
O=c1cc(-c2ccccc2)oc2cc(O)cc(O)c12 [Chr, chrysin] | did not exhibit significant reactivity | negligible | did not exhibit significant reactivity | did not exhibit notable reactivity | not inhibited | did not exhibit significant reactivity | – | – | – | – | – | –
O=c1c(O)c(-c2ccccc2)oc2cccc(O)c12 [DHF, 3,5-dihydroxyflavone] | did not exhibit significant reactivity | – | did not exhibit significant reactivity | did not exhibit notable reactivity | – | did not exhibit significant reactivity | > 2000 | – | – | – | – | –
O=c1c(-c2ccccc2)coc2cc(O)cc(O)c12 [DHIF, 5,7-dihydroxyisoflavone] | did not exhibit significant reactivity | negligible | did not exhibit significant reactivity | did not exhibit notable reactivity | – | did not exhibit significant reactivity | – | – | – | – | – | –
O=c1c(O)c(-c2ccccc2)oc2cc(O)cc(O)c12 [Gal, galangin] | did not exhibit significant reactivity | – | did not exhibit significant reactivity | did not exhibit notable reactivity | – | did not exhibit significant reactivity | – | did not significantly alter the morphologies | fibrillar aggregates similar to those from the compound-free Zn(II)–Aβ42 sample | – | – | –
O=c1c(-c2ccc(O)cc2)coc2cc(O)cc(O)c12 [Gen, genistein] | did not exhibit significant reactivity | – | did not exhibit significant reactivity | did not exhibit notable reactivity | – | did not exhibit significant reactivity | – | – | – | – | – | –
O=c1cc(-c2ccccc2)oc2cccc(O)c12 [HF, 5-hydroxyflavone] | did not exhibit significant reactivity | negligible | did not exhibit significant reactivity | did not exhibit notable reactivity | not inhibited | did not exhibit significant reactivity | > 2000 | did not significantly alter the morphologies | fibrillar aggregates similar to those from the compound-free Zn(II)–Aβ42 sample | – | – | –
O=c1c(-c2ccccc2)coc2cccc(O)c12 [HIF, 5-hydroxyisoflavone] | did not exhibit significant reactivity | negligible | did not exhibit significant reactivity | did not exhibit notable reactivity | not inhibited | did not exhibit significant reactivity | – | – | – | – | – | –
O=c1c(O)c(-c2ccc(O)cc2)oc2cc(O)cc(O)c12 [Kae, kaempferol] | increased the signal in the range of ca. 7–50 kDa | – | did not significantly influence | did not impact | – | did not significantly influence | – | amorphous assemblies distinct from native Aβ42 fibrils | fibrillar aggregates similar to those from the compound-free Zn(II)–Aβ42 sample | a mixture of amorphous aggregates and thinner chopped fibrils | diminished | –
O=c1cc(-c2ccc(O)c(O)c2)oc2cc(O)cc(O)c12 [Lut, luteolin] | increased the signal in the range of ca. 7–50 kDa | – | minor change | did not impact | – | altered the aggregation of Zn(II)–Aβ42, resulting in diverse MW distributions from ca. 15 to 50 kDa | – | decreased the degree of branching in the fibrils | thinner chopped fibrils | a mixture of amorphous aggregates and thinner chopped fibrils | – | –
O=c1c(-c2ccc(O)c(O)c2)coc2cc(O)cc(O)c12 [Oro, orobol] | significantly decreased the band intensity of the entire range (7–270 kDa) | – | minor change | very mildly varied the MW distribution | – | altered the aggregation of Zn(II)–Aβ42, resulting in diverse MW distributions from ca. 15 to 50 kDa | – | thinner and shorter aggregates | thinner chopped fibrils | a mixture of amorphous aggregates and thinner chopped fibrils | – | shorter fibrils
O=c1c(O)c(-c2ccc(O)c(O)c2)oc2cc(O)cc(O)c12 [Que, Quercetin] | increased the smearing band intensity at ca. 7–270 kDa | – | minor change | very mildly varied the MW distribution | – | altered the aggregation of Zn(II)–Aβ42, resulting in diverse MW distributions from ca. 15 to 50 kDa | – | significantly shorter fibrillar aggregates | thinner chopped fibrils | a mixture of amorphous aggregates and thinner chopped fibrils | diminished | shorter fibrils
